Experimental data reported in ChEMBL document CHEMBL4024789, “Neutral Porphyrin Derivative Exerts Anticancer Activity by Targeting Cellular Topoisomerase I (Top1) and Promotes Apoptotic Cell Death without Stabilizing Top1-DNA Cleavage Complexes” (J Med Chem, 2018).
Calls of active or inactive are those of the source. No cut-off for these calls is given here.

Legend:
[1] = target: T1, DNA topoisomerase 1 (Homo sapiens) (UniProt P11387); experiment: Inhibition of CPT-induced recombinant human topoisomerase1-[…] cleavage complex at 10 to 50 uM after 30 mins using topoisomerase1 expressed in baculovirus infected sf9 cells by […]
T1 sequence (whole entry): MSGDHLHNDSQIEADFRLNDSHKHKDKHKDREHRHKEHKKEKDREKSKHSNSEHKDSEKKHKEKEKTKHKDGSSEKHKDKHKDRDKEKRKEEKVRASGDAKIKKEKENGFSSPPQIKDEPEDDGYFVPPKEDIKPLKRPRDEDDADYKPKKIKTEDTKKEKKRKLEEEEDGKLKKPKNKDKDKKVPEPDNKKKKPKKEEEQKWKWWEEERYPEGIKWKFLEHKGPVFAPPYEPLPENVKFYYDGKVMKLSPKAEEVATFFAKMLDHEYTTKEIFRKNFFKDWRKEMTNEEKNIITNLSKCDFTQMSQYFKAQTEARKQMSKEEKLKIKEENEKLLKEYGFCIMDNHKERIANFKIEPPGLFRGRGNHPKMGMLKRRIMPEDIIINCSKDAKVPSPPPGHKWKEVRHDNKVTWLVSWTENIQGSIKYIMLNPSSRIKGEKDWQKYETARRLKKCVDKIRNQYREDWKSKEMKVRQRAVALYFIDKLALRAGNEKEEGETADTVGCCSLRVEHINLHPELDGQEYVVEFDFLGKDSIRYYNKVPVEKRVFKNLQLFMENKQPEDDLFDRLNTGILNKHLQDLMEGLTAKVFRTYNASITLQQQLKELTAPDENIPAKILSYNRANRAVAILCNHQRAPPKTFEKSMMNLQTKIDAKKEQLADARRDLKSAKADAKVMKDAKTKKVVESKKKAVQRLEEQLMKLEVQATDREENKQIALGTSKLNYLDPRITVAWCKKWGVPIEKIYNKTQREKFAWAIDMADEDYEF

[2] = target: T1, DNA topoisomerase 1 (Homo sapiens); experiment: Inhibition of recombinant human topoisomerase1-[32P]-labeled 25-mer duplex oligonucleotide cleavage complex formation at 10 to 50 uM after 30 mins using topoisomerase1 expressed in baculovirus infected sf9 cells by […]
[3] = test system: MCF7; experiment: Induction of PARP cleavage in human MCF7 cells at 10 uM up to 12 hrs by Western blot method; type: functional, cell-based
How it was run: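 MCF7 cells treated with 10 μM for the indicated times. Full-length and cleaved PARP1 detected by Western blot of whole-cell extracts using rabbit polyclonal PARP1 antibody.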

[4] = target: T1, DNA topoisomerase 1 (Homo sapiens); experiment: Inhibition of topoisomerase-1 in human MCF7 whole cell extracts at 0.25 to 5 uM using supercoiled pBS SK(+) DNA as substrate preincubated for 5 mins followed by substrate addition measured after 15 mins by ethidium bromide staining based agarose gel electrophoresis method
How it was run: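 Ex vivo relaxation assay with MCF7 whole-cell lysate as the Top1 source and supercoiled pBS (SK+) DNA. Compound either preincubated with lysate for 5 min before DNA, or added simultaneously; then 37 °C for 15 min. CPT control at 5 μM. Read on agarose gel; mean ± SD, n=3.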

[5] = target: T1, DNA topoisomerase 1 (Homo sapiens); experiment: Inhibition of […]-induced topoisomerase-1- genomic DNA cleavage complex in human MCF7 cells at 20 uM after 6 hrs by ICE assay; type: cell-based
How it was run: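 ICE bioassay in MCF7 cells. Treatment was CPT (10 μM) or compound (20 μM) for 12 h, or CPT for 6 h then compound for a further 6 h. Genomic DNA (0.5–4 μg) probed with anti-Top1 antibody. Quantified with n = 3, ± SEM, t test.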

[6] = target: T2, DNA topoisomerase 1 (Homo sapiens, UniProt P11387); experiment: Inhibition of recombinant human topoisomerase-1 expressed in baculovirus infected sf9 cells using supercoiled pBS SK(+) DNA as substrate preincubated for 5 mins followed by substrate addition measured after 15 mins by ethidium bromide staining based agarose gel electrophoresis method
T2 sequence (P11387 whole entry): T1 sequence (whole entry)
How it was run: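 Relaxation assay: 90 fmol supercoiled pBS (SK+) DNA with 30 fmol recombinant Top1 (Sf-9/baculovirus). Compound either preincubated with Top1 for 5 min before DNA addition, or added simultaneously with DNA; then 37 °C for 15 min. Vehicle 2% DMSO. Read on 1% agarose gel. EC50 from mean ± SD of three experiments.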

[7] = test system: MCF7; experiment: Induction of ROS accumulation in human MCF7 cells at 10 uM up to 24 hrs in presence of ROS inhibitor NAC by CM-H2DCFDA dye based spectrofluorometric method; type: functional, cell-based
How it was run: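 MCF7 cells treated with 10 μM for the indicated times, with 0.2% DMSO as vehicle control, or pretreated with NAC (10 mM) for 30 min. ROS read as DCF fluorescence from CM-H2DCFDA. Mean ± SD of three independent experiments.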

[8] = test system: MEF; experiment: Cytotoxicity against TDP1-/- MEF assessed as reduction in cell viability by MTT assay; type: cell-based; settings: Mus musculus
How it was run: (§1)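 Survival of each cell line measured across a range of compound concentrations. Percent inhibition of viability at each concentration calculated against untreated control and IC50 estimated. MEFs were TDP1+/+ and TDP1–/– primary cells. Mean ± SD of at least three experiments in duplicate.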

[9] = test system: MCF7; experiment: Cytotoxicity against human MCF7 cells transfected with Top1 SiRNA assessed as reduction in cell viability by MTT assay; type: functional, cell-based
How it was run: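 MCF7 cells transfected with Top1 or control siRNA for 72 h; knockdown confirmed by Western blot with actin as loading control. Percent survival then plotted against compound concentration.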

[10] = target: T1, DNA topoisomerase 1 (Homo sapiens); experiment: Induction of proteasome-mediated topoisomerase-1 degradation in human MCF7 cells at 10 uM by Western blot method; type: cell-based; settings: TDE = time-dependent effect
How it was run: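 Whole-cell extracts of MCF7 cells treated with 10 μM for the indicated times, or preincubated with MG132 (100 nM) for 4 h before 12 h compound exposure. Top1 detected by Western blot with mouse monoclonal anti-Top1 (C21).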

[11] = test system: MCF7; experiment: Induction of DNA strand breaks in human MCF7 cells at 20 uM after 12 hrs in presence of ROS inhibitor NAC by alkaline comet assay relative to control; type: functional, cell-based
How it was run: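 MCF7 cells treated 12 h, with or without 30 min pretreatment with NAC (10 mM). Strand breaks measured by alkaline comet assay; mean comet tail calculated for 20–25 cells (average ± SEM).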

[12] = target: T1, DNA topoisomerase 1 (Homo sapiens); experiment: Inhibition of CPT-induced recombinant human EGFP-tagged topoisomerase-1- DNA cleavage complex formation assessed as restoration of Top1 mobility at 20 uM after 10 mins by FRAP assay; set-up: scale not given: the % may be the effect or the level left
How it was run: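 FRAP in living MCF7 cells transiently expressing EGFP-human Top1, 37 °C chamber. Treatment was CPT 5 μM or compound 20 μM for 10 min, or CPT for 10 min then compound for 10 min. A subnuclear spot was bleached for 30 ms at 488 nm; curves normalized to the prebleach signal.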

[13] = target: T1, DNA topoisomerase 1 (Homo sapiens); experiment: Binding affinity to recombinant human topoisomerase-1 expressed in baculovirus infected sf9 cells assessed as intrinsic tryptophan fluorescence quenching up to 1.25 uM by Job's plot analysis
How it was run: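 Job plot by continuous variation: Top1 (from Sf-9 cells infected with recombinant baculovirus) and compound varied to a combined final 1.25 μM. Tryptophan fluorescence quenching read at 350 nm with excitation at 295 nm. Mean ± SD of three independent experiments.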

[14] = test system: HCT-116; experiment: Cytotoxicity against human HCT116 cells assessed as reduction in cell viability by MTT assay; type: functional, cell-based; how it was run: as §1

inhibition [1]: Active
inhibition [2]: Active
inhibition [4]: Active
inhibition [5]: Active
EC50 [6]: 0.381 µM
Activity [10]: Tde
Activity [12]: 12 to 15%
Activity [13]: Active
Structure (SMILES): CN(C)c1ccc(-c2c3nc(c(-c4ccc(N(C)C)cc4)c4ccc([nH]4)c(-c4ccc(C(=O)O)cc4)c4nc(c(-c5ccc(C(=O)O)cc5)c5ccc2[nH]5)C=C4)C=C3)cc1
Activity [3]: Active
Activity [7]: inactive
IC50 [8]: > 10 µM
IC50 [9]: 8.15 µM
Activity [11]: inactive
IC50 [14]: 4.39 µM
